Measured values published in ChEMBL document CHEMBL3352450, “Indazole-type alkaloids from Nigella sativa seeds exhibit antihyperglycemic effects via AMPK activation in vitro” (J Nat Prod, 2014).

Assays:
[1] = system: HepG2; experiment: Increase in glucose consumption in human HepG2 cells grown under low-glucose medium assessed as reduction in glucose levels at 25 uM incubated for 7 hrs by glucose assay; assay type: functional; parameters: scale not given: the % may be the effect or the level left
Summary of the method: (§1)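 HepG2 cells (kept in high-glucose DMEM with 10% FBS) were seeded at 4.0 × 10^4 cells/well for 8 h. They were then held overnight in low-glucose ([…]) medium with 2 mM glutamine and 1% FBS. Treatment lasted 7 h in that medium, with DMSO stocks and 0.1% DMSO as solvent control. Medium glucose was read by colorimetric kit at 490 nm, with 3 replicates, as mean ± SD.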

[2] = system: HepG2; experiment: Toxicity against human HepG2 cells at 100 uM; assay type: cell-based; settings: hepg2, 100 µM
[3] = target: AMP-activated protein kinase, AMPK (Homo sapiens) (UniProt P54646+O43741+P54619+Q9UGJ0+Q9Y478+Q13131+Q9UGI9); experiment: Increase in AMPK phosphorylation in human HepG2 cells at 25 to 100 uM incubated for 24 hrs by Western blotting method; assay type: cell-based
Summary of the method: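 HepG2 cells were grown in 6-well plates for 8 h, then held overnight in low-glucose medium and treated for 24 h. Lysis was in RIPA buffer with BCA protein assay. 20 μg/lane was run on 8% SDS-PAGE and blotted to PVDF, blocked in 5% milk, and probed overnight for p-AMPK (Thr172), AMPK and β-actin. HRP secondary was applied for 1 h, with ECL detection on film.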

[4] = system: HepG2; experiment: Increase in glucose consumption in human HepG2 cells grown under low-glucose medium assessed as reduction in glucose levels at 1 mM incubated for 7 hrs by glucose assay; assay type: functional; parameters: scale not given: the % may be the effect or the level left; summary of the method: as §1

Activity [3] | Compound | Activity [1] [%] | Activity [2] | Activity [4] [%]
– | COc1cc(C)cc2c1c(-c1ccc(O)cc1)[n+]1n2CCCC1 | 8 | Non-toxic | –
Dose-dependent effect | COc1cc(C)cc2c1c(-c1ccc(O[C@@H]3O[C@H](CO)[C@@H](O)[C@H](O)[C@H]3O)cc1)[n+]1n2CCCC1 | 29 | Non-toxic | –
– | C[C@@]1(O)CC(=O)c2c(n3[n+](c2-c2ccc(O)cc2)CCCC3)C1 | 8 | Non-toxic | –
Dose-dependent effect | COc1cc(C)cc2c1c[n+]1n2CCCC1 | 8 | Non-toxic | –
– | CN(C)C(=N)NC(=N)N [METFORMIN] | – | – | 24
– | Cc1cc(O)c2c[n+]3n(c2c1)CCCC3 | 8 | Non-toxic | –
– | Cc1cc(O)c2c(-c3ccc(O)cc3)[n+]3n(c2c1)CCCC3 | 8 | Non-toxic | –
